Data reported in ChEMBL document CHEMBL2375266, “Design and synthesis of 2-substituted benzoxazoles as novel PTP1B inhibitors” (Bioorg Med Chem Lett, 2013).

What was measured:
[1] = target: T1, Tyrosine-protein phosphatase non-receptor type 1 (Homo sapiens, UniProt P18031); test: Inhibition of PTP1B (unknown origin)-mediated pNPP hydrolysis to 4-nitrophenol after 60 mins by spectrophotometric analysis
T1 sequence (P18031 whole entry): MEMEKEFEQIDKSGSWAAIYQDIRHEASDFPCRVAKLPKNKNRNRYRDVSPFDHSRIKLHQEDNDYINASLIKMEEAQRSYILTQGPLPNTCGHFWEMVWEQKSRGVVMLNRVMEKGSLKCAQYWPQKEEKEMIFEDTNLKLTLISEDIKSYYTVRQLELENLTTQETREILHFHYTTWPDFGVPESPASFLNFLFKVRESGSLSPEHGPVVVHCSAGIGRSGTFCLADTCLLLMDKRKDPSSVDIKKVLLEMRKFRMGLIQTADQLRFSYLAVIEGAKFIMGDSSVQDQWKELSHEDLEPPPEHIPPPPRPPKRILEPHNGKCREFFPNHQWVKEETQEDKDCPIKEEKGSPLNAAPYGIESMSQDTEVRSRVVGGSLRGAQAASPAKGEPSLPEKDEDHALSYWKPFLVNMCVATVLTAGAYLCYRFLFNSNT
Method in brief: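 Colorimetric pNPP assay at room temperature in 25 mM Tris pH 7.5, 75 mM NaCl, 1 mM DTT, 0.1% BSA. Compound dilution series was added, and the reaction was started with 5 nM PTP1B. After 60 min it was stopped with NaOH. 4-Nitrophenol was read at 405 nm, with corrections for substrate and compound absorbance.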

[2] = target: T2, Tyrosine-protein phosphatase non-receptor type 2 (Homo sapiens, UniProt P17706); test: Inhibition of TCPTP (unknown origin)
T2 sequence (P17706 whole entry): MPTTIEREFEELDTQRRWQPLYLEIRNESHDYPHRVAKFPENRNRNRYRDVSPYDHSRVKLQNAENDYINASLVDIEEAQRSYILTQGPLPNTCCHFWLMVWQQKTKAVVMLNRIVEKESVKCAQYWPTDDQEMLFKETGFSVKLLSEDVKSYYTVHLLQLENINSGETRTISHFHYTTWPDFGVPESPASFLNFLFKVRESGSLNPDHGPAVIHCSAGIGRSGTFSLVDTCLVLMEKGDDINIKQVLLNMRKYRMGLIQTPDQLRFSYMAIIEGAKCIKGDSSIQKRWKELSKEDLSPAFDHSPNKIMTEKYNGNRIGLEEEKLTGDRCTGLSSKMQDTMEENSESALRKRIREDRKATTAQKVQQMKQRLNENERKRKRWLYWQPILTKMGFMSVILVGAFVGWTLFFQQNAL

[3] = target: T1, Tyrosine-protein phosphatase non-receptor type 1; test: Inhibition of PTP1B (unknown origin)

SMILES	Ki [1] [µM]	Ki [2] [µM]	Ki [3] [µM]
O=C(O)c1ccc(CC(c2nc3ccccc3[nH]2)S(=O)(=O)Nc2ccc(F)cc2)cc1 (stereo not given)	> 500		
O=C(O)COc1ccc(CC(c2nc3ccccc3[nH]2)S(=O)(=O)Nc2ccc(F)cc2)cc1O (stereo not given)	162		
O=C(O)C(=O)Nc1ccc(CC(c2nc3ccccc3[nH]2)S(=O)(=O)Nc2ccc(F)cc2)cc1 (stereo not given)	67.5		
O=S(=O)(Nc1ccc(F)cc1)C(Cc1ccc(O)c(O)c1)c1nc2ccccc2[nH]1 (stereo not given)	211		
O=C(O)COc1ccc(CC(c2nc3ccccc3o2)S(=O)(=O)Nc2ccc(F)cc2)cc1O (stereo not given)	66.5		
O=C(O)C(=O)Nc1ccc(C[C@H](c2nc3ccccc3o2)S(=O)(=O)Nc2ccc(F)cc2)cc1	35		
CN(c1ccc(F)cc1)S(=O)(=O)C(Cc1ccc(NC(=O)C(=O)O)cc1)c1nc2ccccc2[nH]1 (stereo not given)	125		
NS(=O)(=O)C(Cc1ccc(NC(=O)C(=O)O)cc1)c1nc2ccccc2o1 (stereo not given)	331	137	
CC(C)(C)NS(=O)(=O)C(Cc1ccc(NC(=O)C(=O)O)cc1)c1nc2ccccc2o1 (stereo not given)	228	135	
CCCCNS(=O)(=O)C(Cc1ccc(NC(=O)C(=O)O)cc1)c1nc2ccccc2o1 (stereo not given)	82.4	33.4	
O=C(O)C(=O)Nc1ccc(CC(c2nc3ccccc3o2)S(=O)(=O)NCCc2ccc(Cl)cc2)cc1 (stereo not given)	41		
O=C(O)C(=O)Nc1ccc(CC(c2nc3ccccc3o2)S(=O)(=O)N(Cc2ccc(F)cc2)Cc2ccc(F)cc2)cc1 (stereo not given)	10		
O=C(O)C(=O)Nc1ccc(C[C@H](c2nc3ccccc3o2)S(=O)(=O)N(Cc2ccc(Cl)cc2)Cc2ccc(Cl)cc2)cc1	6.7	3.7	
O=C(O)C(=O)Nc1ccc(CC(c2nc3ccccc3o2)S(=O)(=O)N(Cc2ccccc2C(F)(F)F)Cc2ccccc2C(F)(F)F)cc1 (stereo not given)	6.8		
O=C(O)C(=O)Nc1ccc(CC(c2nc3ccccc3o2)S(=O)(=O)N(Cc2cccc(C(F)(F)F)c2)Cc2cccc(C(F)(F)F)c2)cc1 (stereo not given)	35	21	
O=C(O)C(=O)Nc1ccc(CC(c2nc3ccccc3o2)S(=O)(=O)N(Cc2ccc(C(F)(F)F)cc2)Cc2ccc(C(F)(F)F)cc2)cc1 (stereo not given)	7.7	12.5	
COc1ccc(CN(Cc2ccc(OC)cc2)S(=O)(=O)C(Cc2ccc(NC(=O)C(=O)O)cc2)c2nc3ccccc3o2)cc1 (stereo not given)	14	18.9	
O=C(O)C(=O)Nc1ccc(CC(c2nc3ccccc3o2)S(=O)(=O)N(Cc2ccc(OC(F)(F)F)cc2)Cc2ccc(OC(F)(F)F)cc2)cc1 (stereo not given)	16.8	17.2	
CC(C)(C)c1ccc(CN(Cc2ccc(C(C)(C)C)cc2)S(=O)(=O)C(Cc2ccc(NC(=O)C(=O)O)cc2)c2nc3ccccc3o2)cc1 (stereo not given)	14.9	6.4	
O=C(O)CN(CC(=O)O)S(=O)(=O)C(Cc1ccc(NC(=O)C(=O)O)cc1)c1nc2ccccc2o1 (stereo not given)	235	22	
Cc1ccc(NS(=O)(=O)C(Cc2ccc(NC(=O)C(=O)O)cc2)c2nc3ccccc3o2)cc1 (stereo not given)	62	9.2	
O=C(O)C(=O)Nc1ccc(CC(c2nc3ccccc3o2)S(=O)(=O)Nc2ccc(C(F)(F)F)cc2)cc1 (stereo not given)	23.6	8	
COc1ccc(NS(=O)(=O)C(Cc2ccc(NC(=O)C(=O)O)cc2)c2nc3ccccc3o2)cc1 (stereo not given)	68.8	134	
CC(C)Oc1ccc(NS(=O)(=O)C(Cc2ccc(NC(=O)C(=O)O)cc2)c2nc3ccccc3o2)cc1 (stereo not given)	92	101	
CC(=O)NS(=O)(=O)C(Cc1ccc(NC(=O)C(=O)O)cc1)c1nc2ccccc2o1 (stereo not given)	63	86.5	
O=C(O)C(=O)Nc1ccc(CC(c2nc3ccccc3o2)S(=O)(=O)NC(=O)c2ccccc2)cc1 (stereo not given)	125	256	
O=C(O)C(=O)Nc1ccc(CC(c2nc3ccccc3o2)S(=O)(=O)NC(=O)c2ccc(Cl)cc2)cc1 (stereo not given)	82.4	13.1	
CCc1cc(CN(C(C)=O)C(=O)NCCCCOc2cccc(O)c2C(=O)OC)ccc1N(C(=O)C(=O)O)c1ccccc1C(=O)O			0.018
